Data taken from ChEMBL document CHEMBL3784974, “Design and Structural Characterization of Potent and Selective Inhibitors of Phosphatidylinositol 4 Kinase IIIβ” (J Med Chem, 2016).

Experiments:
[1] = target: Phosphatidylinositol 3-kinase catalytic subunit type 3 (Homo sapiens, UniProt Q8NEB9); test: Inhibition of GST-tagged recombinant human full length VPS34 expressed in baculovirus preincubated for 15 mins followed by addition of cold ATP/gamma32P-ATP measured after 1 hr in presence of MnCl2
In short: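 Radiometric membrane-capture assay, 10 nM purchased vps34, 15 min preincubation with inhibitor, then 1 h reaction. Final: 50 mM HEPES pH 7.5, 0.1% CHAPS, 2mM MnCl2, 1 mM EGTA, 2 mM DTT, 100 µM PI in PI:DOPS:DOPC, 500 ng/µL BSA, 2% DMSO, 10 µM ATP, 2.5 uCi γ32P-ATP; spots washed, phosphorimaged.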

[2] = Inhibition of N-terminal flag-tagged recombinant human full length PI4K3alpha expressed in baculovirus infected Sf21 insect cells preincubated for 15 mins followed by addition of cold ATP/gamma32P-ATP measured after 25 mins
In short: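 Purchased PI4KIIIα at 1.2 nM; 15 min inhibitor preincubation, 25 min reaction in 20 mM Bis-Tris propane pH 7.5, 10 mM MgCl2, 0.075 mM Triton X-100, 0.5 mM EGTA, 1 mM DTT, 100 µM PI (PI:DOPS:DOPC), 500 ng/µL BSA, 2% DMSO, 10 µM ATP, 2 uCi γ32P-ATP. Radiolabel captured on nitrocellulose, phosphorimaged.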

[3] = target: Phosphatidylinositol 4-kinase type 2-alpha (Homo sapiens) (UniProt Q9BTU6); test: Inhibition of flag-tagged recombinant PI4K2alpha (unknown origin) transfected in HEK293T cells upto 20 uM preincubated for 15 mins followed by addition of cold ATP/gamma32P-ATP measured after 25 mins; type: cell-based; settings: HEK-293T
Chain of Phosphatidylinositol 4-kinase type 2-alpha (Homo sapiens) (Q9BTU6 whole entry): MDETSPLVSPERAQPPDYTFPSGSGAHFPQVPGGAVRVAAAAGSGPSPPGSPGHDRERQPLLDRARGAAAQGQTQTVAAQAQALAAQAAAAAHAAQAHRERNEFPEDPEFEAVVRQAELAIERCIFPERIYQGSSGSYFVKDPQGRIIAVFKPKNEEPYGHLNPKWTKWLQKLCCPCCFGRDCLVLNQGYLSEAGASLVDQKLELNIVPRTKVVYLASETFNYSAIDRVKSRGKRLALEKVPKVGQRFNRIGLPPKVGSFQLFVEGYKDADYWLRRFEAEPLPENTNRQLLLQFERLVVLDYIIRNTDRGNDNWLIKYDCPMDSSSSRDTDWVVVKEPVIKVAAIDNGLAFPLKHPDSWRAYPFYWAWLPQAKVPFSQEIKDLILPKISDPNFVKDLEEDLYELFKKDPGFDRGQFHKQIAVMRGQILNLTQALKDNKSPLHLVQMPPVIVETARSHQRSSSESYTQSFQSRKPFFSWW
In short: (§1)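 Enzymes cloned from DNASU plasmids, FLAG-tagged, transfected into HEK293T and FLAG-immunoprecipitated, eluted with FLAG peptide. 15 min inhibitor preincubation, 25 min reaction in 20 mM Bis-Tris propane pH 7.5, 10 mM MgCl2, 0.075 mM Triton X-100, 0.5 mM EGTA, 1 mM DTT, 100 µM PI, 500 ng/µL BSA, 2% DMSO, 10 µM ATP, 2 uCi γ32P-ATP; phosphorimaging.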

[4] = target: Phosphatidylinositol 4,5-bisphosphate 3-kinase catalytic subunit beta isoform (Homo sapiens) (UniProt P42338); test: Inhibition of N-terminal histidine-tagged recombinant human full length PI3Kbeta expressed in baculovirus infected Sf9 insect cells upto 20 uM preincubated for 15 mins followed by addition of cold ATP/gamma32P-ATP measured after 15 mins
Chain of Phosphatidylinositol 4,5-bisphosphate 3-kinase catalytic subunit beta isoform (Homo sapiens) (P42338 whole entry, looked up, canonical isoform): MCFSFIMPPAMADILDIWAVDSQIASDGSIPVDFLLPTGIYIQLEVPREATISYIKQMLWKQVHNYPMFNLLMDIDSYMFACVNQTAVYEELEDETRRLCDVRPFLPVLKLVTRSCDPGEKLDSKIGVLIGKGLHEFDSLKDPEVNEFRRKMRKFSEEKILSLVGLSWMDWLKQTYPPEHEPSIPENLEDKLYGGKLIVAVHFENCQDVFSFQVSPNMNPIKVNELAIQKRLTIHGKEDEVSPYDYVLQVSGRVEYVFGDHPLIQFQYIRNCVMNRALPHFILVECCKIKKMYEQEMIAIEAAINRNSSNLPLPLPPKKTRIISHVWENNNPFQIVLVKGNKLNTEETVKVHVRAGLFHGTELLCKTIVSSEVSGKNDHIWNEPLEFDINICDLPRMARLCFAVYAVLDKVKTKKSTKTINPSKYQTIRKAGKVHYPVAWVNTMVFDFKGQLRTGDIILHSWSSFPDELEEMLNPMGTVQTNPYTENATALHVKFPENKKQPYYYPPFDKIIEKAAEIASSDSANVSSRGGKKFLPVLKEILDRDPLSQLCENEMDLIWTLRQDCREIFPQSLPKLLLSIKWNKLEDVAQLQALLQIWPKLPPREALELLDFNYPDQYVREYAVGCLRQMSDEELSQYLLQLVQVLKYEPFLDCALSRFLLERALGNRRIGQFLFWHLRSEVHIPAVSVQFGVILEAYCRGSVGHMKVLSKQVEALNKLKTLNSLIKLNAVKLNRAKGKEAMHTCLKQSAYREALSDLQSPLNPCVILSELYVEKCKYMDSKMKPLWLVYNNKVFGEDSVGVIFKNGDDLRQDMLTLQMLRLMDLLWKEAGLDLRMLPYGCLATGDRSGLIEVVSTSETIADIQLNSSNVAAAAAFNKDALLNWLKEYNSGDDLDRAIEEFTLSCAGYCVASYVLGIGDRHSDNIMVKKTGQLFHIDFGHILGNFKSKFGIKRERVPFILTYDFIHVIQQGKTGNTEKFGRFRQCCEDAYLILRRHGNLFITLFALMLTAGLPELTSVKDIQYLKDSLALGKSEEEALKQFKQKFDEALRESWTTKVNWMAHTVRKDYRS
In short: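 PI3Kβ 0.6 nM final; inhibitor preincubated 15 min, reaction 15 min. Final: 50 mM HEPES pH 7.5, 100 mM NaCl, 0.03% CHAPS, 10 mM MgCl2, 1 mM EGTA, 2 mM DTT, 80 µM PIP2 (PIP2:DOPS:DOPC), 500 ng/µL BSA, 2% DMSO, 10 µM ATP, 2 uCi γ32P-ATP; membrane capture, phosphorimaging.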

[5] = target: Phosphatidylinositol 4-kinase type 2-beta (Homo sapiens) (UniProt Q8TCG2); test: Inhibition of flag-tagged recombinant PI4K2beta (unknown origin) transfected in HEK293T cells upto 20 uM preincubated for 15 mins followed by addition of cold ATP/gamma32P-ATP measured after 25 mins; type: cell-based; settings: HEK-293T; in short: as §1
Chain of Phosphatidylinositol 4-kinase type 2-beta (Homo sapiens) (Q8TCG2 whole entry, the tested form may be a part): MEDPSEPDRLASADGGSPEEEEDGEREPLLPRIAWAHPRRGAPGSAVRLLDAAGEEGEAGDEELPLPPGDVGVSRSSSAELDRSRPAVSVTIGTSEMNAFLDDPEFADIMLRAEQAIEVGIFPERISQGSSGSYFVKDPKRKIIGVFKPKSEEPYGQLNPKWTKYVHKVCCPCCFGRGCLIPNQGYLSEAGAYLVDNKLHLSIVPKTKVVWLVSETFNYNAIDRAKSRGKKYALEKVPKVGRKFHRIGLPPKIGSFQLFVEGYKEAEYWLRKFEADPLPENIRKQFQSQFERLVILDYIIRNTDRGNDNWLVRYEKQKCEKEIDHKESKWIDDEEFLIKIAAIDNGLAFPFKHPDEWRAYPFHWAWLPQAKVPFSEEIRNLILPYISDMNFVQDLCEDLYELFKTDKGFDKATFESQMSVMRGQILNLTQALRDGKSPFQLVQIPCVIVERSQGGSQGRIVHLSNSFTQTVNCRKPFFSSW

[6] = target: T1, Phosphatidylinositol 3-kinase C2 domain-containing subunit gamma (Homo sapiens, UniProt O75747); test: Inhibition of N-terminal GST-tagged recombinant human full length PI3KC2gamma expressed in baculovirus infected Sf21 insect cells preincubated for 15 mins followed by addition of cold ATP/gamma32P-ATP measured after 15 mins
T1 sequence (O75747 whole entry): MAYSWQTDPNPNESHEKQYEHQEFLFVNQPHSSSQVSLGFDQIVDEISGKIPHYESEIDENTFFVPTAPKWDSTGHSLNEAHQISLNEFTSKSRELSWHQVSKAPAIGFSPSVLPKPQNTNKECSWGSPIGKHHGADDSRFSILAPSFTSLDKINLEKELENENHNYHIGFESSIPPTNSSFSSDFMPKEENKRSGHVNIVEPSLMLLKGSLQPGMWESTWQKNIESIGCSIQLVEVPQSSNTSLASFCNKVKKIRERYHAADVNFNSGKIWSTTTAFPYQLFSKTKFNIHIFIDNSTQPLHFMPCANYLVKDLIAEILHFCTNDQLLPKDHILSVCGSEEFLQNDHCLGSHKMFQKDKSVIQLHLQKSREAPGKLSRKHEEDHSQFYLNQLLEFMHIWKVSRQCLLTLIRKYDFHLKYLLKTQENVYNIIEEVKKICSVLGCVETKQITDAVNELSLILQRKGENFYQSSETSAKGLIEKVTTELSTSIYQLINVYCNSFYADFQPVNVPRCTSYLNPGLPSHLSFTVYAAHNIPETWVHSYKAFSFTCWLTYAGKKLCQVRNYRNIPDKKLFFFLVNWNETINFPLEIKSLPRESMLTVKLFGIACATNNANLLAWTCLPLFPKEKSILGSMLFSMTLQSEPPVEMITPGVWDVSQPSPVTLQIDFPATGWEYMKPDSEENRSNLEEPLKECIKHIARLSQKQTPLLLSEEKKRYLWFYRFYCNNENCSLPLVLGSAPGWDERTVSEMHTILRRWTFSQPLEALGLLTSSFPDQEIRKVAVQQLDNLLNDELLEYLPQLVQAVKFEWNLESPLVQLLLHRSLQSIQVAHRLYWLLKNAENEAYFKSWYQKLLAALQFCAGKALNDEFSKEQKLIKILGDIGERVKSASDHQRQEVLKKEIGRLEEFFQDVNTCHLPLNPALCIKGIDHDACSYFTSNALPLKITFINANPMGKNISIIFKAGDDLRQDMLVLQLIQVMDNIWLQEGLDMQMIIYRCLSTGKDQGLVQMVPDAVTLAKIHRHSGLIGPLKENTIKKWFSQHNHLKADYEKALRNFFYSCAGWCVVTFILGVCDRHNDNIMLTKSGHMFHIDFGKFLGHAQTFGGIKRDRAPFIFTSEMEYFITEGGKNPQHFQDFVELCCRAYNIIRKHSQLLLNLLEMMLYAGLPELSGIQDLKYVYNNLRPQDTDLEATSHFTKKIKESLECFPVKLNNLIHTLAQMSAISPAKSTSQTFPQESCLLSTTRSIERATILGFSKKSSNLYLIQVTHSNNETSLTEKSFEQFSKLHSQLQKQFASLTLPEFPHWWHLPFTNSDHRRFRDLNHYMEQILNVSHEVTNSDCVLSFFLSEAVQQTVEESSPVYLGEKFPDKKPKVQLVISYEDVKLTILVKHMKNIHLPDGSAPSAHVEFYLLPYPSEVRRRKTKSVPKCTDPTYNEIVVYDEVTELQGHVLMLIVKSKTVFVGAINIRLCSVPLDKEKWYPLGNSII
In short: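 1 nM PI3KC2γ, 15 min inhibitor preincubation, 15 min reaction. Final: 50 mM HEPES pH 7.5, 100 mM NaCl, 0.03% CHAPS, 10 mM MgCl2, 1 mM EGTA, 2 mM DTT, 100 µM PI (PI:DOPS:DOPC), 500 ng/µL BSA, 2% DMSO, 10 µM ATP, 2 uCi γ32P-ATP. Nitrocellulose capture, phosphorimaging.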

Chain of Phosphatidylinositol 3-kinase catalytic subunit type 3 (Q8NEB9 whole entry): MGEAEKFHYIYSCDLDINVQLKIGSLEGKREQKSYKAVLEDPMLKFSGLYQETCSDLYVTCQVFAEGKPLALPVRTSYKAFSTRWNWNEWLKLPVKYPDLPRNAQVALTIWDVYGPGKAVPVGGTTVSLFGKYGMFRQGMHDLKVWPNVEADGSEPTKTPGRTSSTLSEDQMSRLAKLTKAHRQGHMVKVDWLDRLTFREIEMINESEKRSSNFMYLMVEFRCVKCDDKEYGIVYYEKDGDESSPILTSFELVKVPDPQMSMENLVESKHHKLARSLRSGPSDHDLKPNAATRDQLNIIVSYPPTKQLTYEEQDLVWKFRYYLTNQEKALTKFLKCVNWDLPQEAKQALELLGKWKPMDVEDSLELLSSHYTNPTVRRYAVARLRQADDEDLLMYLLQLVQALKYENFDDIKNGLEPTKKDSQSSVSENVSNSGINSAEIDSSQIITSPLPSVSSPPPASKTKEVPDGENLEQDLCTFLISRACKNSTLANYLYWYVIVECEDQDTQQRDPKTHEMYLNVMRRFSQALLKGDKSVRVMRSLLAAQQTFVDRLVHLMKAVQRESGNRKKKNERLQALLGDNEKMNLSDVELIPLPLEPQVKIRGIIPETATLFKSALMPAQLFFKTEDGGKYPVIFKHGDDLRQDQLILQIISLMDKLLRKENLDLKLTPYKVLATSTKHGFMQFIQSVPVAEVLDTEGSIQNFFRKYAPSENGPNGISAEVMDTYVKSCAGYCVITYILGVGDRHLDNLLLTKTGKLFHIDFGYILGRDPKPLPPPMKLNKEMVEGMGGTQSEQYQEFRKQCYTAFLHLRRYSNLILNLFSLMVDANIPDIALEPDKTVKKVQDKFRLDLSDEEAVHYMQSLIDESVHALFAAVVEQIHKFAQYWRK

`COc1ccc(-c2sc(NC(=O)C(C)(C)C)nc2C)cc1S(=O)(=O)Nc1ccc(O)cc1` showed an IC50 [1] of over 20000 nM, an IC50 [2] of 3000 nM and an inhibition [3] of under 20%. For the same compound, the inhibition [4] was under 20%, the inhibition [5] was under 20% and the IC50 [6] was 1000 nM.
With `COc1ccc(-c2sc(NC(=O)C3CCCC3)nc2C)cc1S(=O)(=O)Nc1ccc(O)cc1` the IC50 [1] was over 20000 nM, the IC50 [2] was 2600 nM and the inhibition [3] was under 50%. It also gave an inhibition [4] of under 50%, an inhibition [5] of under 50% and an IC50 [6] of 1000 nM.
